Cneo AK release – causes C. neoformans cell lysis | AID 651654 | adenylate kinase release luminescence, 4 h; normalised: neutral wells 0, clomiphene wells 100 | lysis activity, % at 15 µM | 0.2% of 360,000 active;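 active = mean lysis activity across replicates of at least 80%, whatever share of replicates individually reach that level; inactive = mean lysis activity below 80%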
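Material – Cryptococcus neoformans yeast cells · Quantity – 5 × 10^6 yeast cells/mL · Buffer or medium – YPD medium · Compound – single dose · Timing – 4 h static compound exposure, 37 °C, read 1 h post-reagent · Signal – adenylate kinase release luminescence · Read-out basis – lysis from increased AK signal · Benchmarks – Clomiphene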
CaV13 ICDI inh – Primary screen for inhibitors of IQ motif and Ca2+-dependent inactivation inhibitor domain binding in CACNA1D, Förster resonance energy transfer in living cells, … | HEK cells, CFP/YFP FRET ICDI-IQ, plate reader, 10 min; percent FRET-ratio fall versus neutral wells | inhibition, % at 12.3 µM | 0.098% of 340,000 active | AID 743397;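 active = mean replicate inhibition of at least 30% and at least 1% of replicates passing that level; inconclusive = only one of the two criteria is met; inactive = neither criterion is met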;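 also: 0% = median of the neutral control wells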
Ecoli rRNA inh – selective bacterial rRNA inhibition in E. coli | GFP signal change (wild-type ribosome), % (concentration not given with the values) | 1.6% of 350,000 active | E. coli WT GFP vs humanized-ribosome RFP mutants, fluorescence, 24 h; active compounds read low; DMSO median 0, no signal -100;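 active = significant combined selectivity score with lowered wild-type GFP, culture density cut under 30%, mutant RFP and density less affected; inactive = any of these conditions unmet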
F508del corr – correctors of CFTR F508del function in bronchial epithelial cells; CFBE cells, YFP halide quenching; stimulated with forskolin plus potentiator P3; % fluorescence drop versus neutral controls; activity (quench increase), % at 7.58 µM; 0.36% of 350,000 active;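 active = mean added fluorescence quench of at least 8% versus neutral control, with both replicates also reaching 8%; inconclusive = only one of the mean or replicate conditions met; inactive = mean below 8% and not both replicates reaching 8%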;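 also: cells transiently co-express mutant CFTR-F508del with the halide-sensitive YFP; corrector assay measuring rescue of mutant channel to the surface after 24 h compound exposure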
AID977621 – growth inhibition of wild-type GFP E. coli, dose response, H69 mutant RFP, cherry-pick | AID 977621 | shares compounds with Ecoli rRNA inh | E. coli wild-type GFP strain growth, fluorescence, 24 h | activity change, negative = inhibition at 50 µM | 1,900 tested, under 10 active;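 active = Wild-type ribosome reporter drop at least double the humanized mutant ribosome reporter drop, growth loss under a set limit; inconclusive = no clear call, values can overlap the other calls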;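 also: wild-type GFP and H69 mutant RFP strains grown together 50/50 in each well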
AID977628 – growth of wild-type and h24-humanized E. coli strains – h24 mutant RFP vs wild-type GFP, cherry-pick, dose response | activity change, negative = inhibition at 50 µM | E. coli WT GFP strain growth, fluorescence, 24 h | 1,900 tested, under 10 active | shares compounds with Ecoli rRNA inh;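 active = compound lowering the normal-ribosome reporter at least twice as much as the humanized-ribosome reporter, growth loss under a set limit; inconclusive = no clear call, values can overlap the other calls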;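 also: wild-type GFP and h24 humanized RFP strains co-cultured 1 to 1 per well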
* = called active by the depositor; ? = inconclusive; . = no result shown. The list is not random: actives were taken first. Their share in the collection is about 1.7%.

SMILES | Cneo AK release | CaV13 ICDI inh | Ecoli rRNA inh | F508del corr | AID977621 | AID977628
COC(C(=O)Nc1ccnn1C1CCN(Cc2ccc(Cl)s2)CC1)c1ccccc1 (stereo not drawn) | -0.1 | -6.5 | -22.1* | 2.6 | -4.78 | -9.8
COc1ccc(S(=O)(=O)N(C)C[C@@H]2OCc3ccccc3-c3ccccc3C(=O)N([C@@H](C)CO)C[C@H]2C)cc1 | -0.1 | . | -2.9 | -0.8 | . | .
COC(=O)c1ccc(CSc2nc3ccccc3s2)o1 | -5.2 | -7.6 | -32.7* | 0.9 | 11.1 | -2.88
CCc1ccc(NC(=O)CCc2c(C)nn(-c3ccc(N4CCCCC4)nn3)c2C)cc1 | -9.2 | -10.9 | -22.9* | 0.2 | 4.53 | ?
O=C(Cc1cccnc1)N1CC(=O)N2[C@H](C1)[C@@H](c1ccc(C3=CCCCC3)cc1)[C@@H]2CO | . | . | -16.7* | 0.4 | . | ?
Cc1ccccc1-c1ccc([C@@H]2[C@@H](CO)N3C(=O)CN(C(=O)Nc4ccccc4)C[C@H]23)cc1 | . | . | 1.1 | . | . | .
Cc1ccc(C(=O)N2CCN(Cc3ccccc3)CC2)o1 | 2.6 | -2.0 | 4.1 | 1.6 | . | .
O=C(C1Cc2ccccc2CN1C(=O)c1ccccc1)N1CCN(c2ccccc2)CC1 (stereo not drawn) | 3.7 | -1.6 | -22.5* | 2.0 | -4.01 | -10.3
O=C(Nc1ccc(F)cc1)c1ccc(CSc2ccccc2)o1 | . | -5.2 | -52.1 | -4.5 | . | .
Cc1ccc(NC(=O)CN2CCOCC2)c(Br)c1 | 0.1 | 0.6 | 1.4 | -0.2 | . | .
COc1ccc(O)c(/C=N/NC(=O)c2c(C)nnn2-c2nonc2N)c1 | . | 5.1 | 1.8 | 6.6 | . | .
Cc1cc(C(=O)Nc2ccc3ccccc3c2)c(C)o1 | -4.4 | -7.3 | -22.0* | 0.1 | -9.26 | -7.13
CC(C)(C)c1ccc(-c2noc(CCC(=O)NCc3ccco3)n2)cc1 | . | -5.8 | -23.7* | 0.6 | -5.12 | ?
COC(=O)[C@@H](Cc1c[nH]c2ccccc12)NCc1cccc(B(O)O)c1 | 5.1 | -6.4 | -20.2* | 0.2 | ? | .
O=C(NCC1CC1)[C@@H]1[C@@H](CO)[C@@H]2Cn3c(ccc(-c4cccnc4)c3=O)[C@H]1N2C(=O)C1CC1 | 4.5 | . | 1.5 | . | . | .
COc1ccc(Oc2ccc(C(F)(F)F)cc2NC(=O)CC(CC(=O)O)c2ccccc2)cc1 (stereo not drawn) | -0.5 | -4.2 | -35.6* | -0.4 | -8.97 | .
Cc1csc2c(N3CCC(C(=O)O)CC3)ncnc12 | . | -4.9 | -32.0* | -0.9 | . | ?
C[C@H](CO)N1C[C@H](C)[C@@H](CN(C)Cc2cccc(C(=O)Nc3ccccc3N)c2)OCc2ccccc2-c2c(n(C)c3ccccc23)C1=O | . | . | 1.6 | 1.6 | . | .
O=C(NN=C1c2ccccc2-c2ccccc21)c1ccccc1Br | -0.8 | -8.1 | 27.6 | 0.1 | . | .
COc1cc(C(=O)OCCCc2cc3ccccc3c(=O)o2)cc(OC)c1OC | -2.2 | -10.6 | -16.5 | 5.0 | . | .
CNC(=S)N1CCc2cc(OC)c(OC)cc2C1COc1ccc(F)cc1 (stereo not drawn) | . | 6.9 | -4.4 | 2.5 | . | .
O=C(Nc1cccc(Cl)c1)N1C[C@H]2[C@@H](c3ccccc31)[C@H](CO)N2Cc1ccncc1 | -11.1 | . | -29.3* | -5.1 | . | ?
Cc1noc(C)c1NC(=O)N(C)C[C@H]1Oc2ccc(NS(=O)(=O)c3ccc(F)cc3)cc2CC(=O)N([C@H](C)CO)C[C@@H]1C | . | . | 1.1 | . | . | .
C[C@H]1CN([C@@H](C)CO)C(=O)Cc2cc(NC(=O)Cn3cnnn3)ccc2O[C@@H]1CN(C)C(=O)Nc1ccc(C(F)(F)F)cc1 | -2.1 | . | -2.3 | 2.0 | . | .
COc1cccc(C(=O)C2CCCN(C/C=C/c3ccccc3OC)C2)c1 (stereo not drawn) | 1.3 | -6.3 | -29.0* | 2.6 | ? | ?
SMILES | Cneo AK release | CaV13 ICDI inh | Ecoli rRNA inh | F508del corr | AID977621 | AID977628
Cc1c(CCOC(=O)C23CC4CC(CC(C4)C2)C3)sc[n+]1Cc1ccccc1 | 1.0 | -4.9 | -27.2* | . | -1.89 | 2.81
CN(C)CCCN(C(=O)CCSc1ccccc1)c1nc2cc3c(cc2s1)OCO3 | 0.3 | -1.6 | -31.1* | -6.0 | -5.15 | -3.77
COc1cccc(CN2C[C@@H](C)[C@H](OC)CN(C)C(=O)c3cc(NS(=O)(=O)c4cn(C)cn4)ccc3OC[C@H]2C)c1 | -0.1 | . | -0.5 | 0.7 | . | .
Cc1ccc(C)c2c1cc(C)c1nnc(SCC(=O)c3cccs3)n12 | . | -3.8 | . | . | . | .
Nc1ccccc1Sc1c[nH]c2ccccc12 | 10.5 | -2.3 | -25.6* | 0.6 | -0.733 | -11.4
CCCC(=O)Nc1ccc2c(c1)OC[C@H](C)N(C(=O)CN(C)C)C[C@@H](C)[C@@H](OC)CN(C)C2=O | -3.2 | . | 1.1 | 2.9 | . | .
CC(C)C#Cc1cnc2c(c1)C(=O)N([C@@H](C)CO)C[C@H](C)[C@@H](CN(C)C(=O)C1CCC1)O2 | 16.7 | . | -1.9 | -0.1 | . | .
Cc1ccoc1C(=O)Nc1ccc2ccccc2c1 | -2.7 | -4.3 | -20.2* | -0.2 | -5.74 | .
O=C(C[C@H]1CC[C@@H]2[C@H](COC[C@@H](O)CN2Cc2ccccc2)O1)NCc1ccccc1Cl | 1.0 | . | -5.5 | -0.8 | . | .
CSc1nc2nc3c(cc2c(=O)n1-c1ccccc1C)CCCC3 | 1.6 | -5.0 | -29.5* | -2.8 | -15.5 | -10.9
Cc1noc(C)c1NC(=O)Nc1ccc2c(c1)C(=O)N([C@@H](C)CO)C[C@@H](C)[C@@H](CN(C)C(=O)Cc1ccccc1)OCCCC[C@@H](C)O2 | 1.3 | . | -1.3 | 2.0 | . | .
CC(C)[C@H](C)NC(=O)N(C)C[C@@H]1OCc2ccccc2-c2ccccc2C(=O)N([C@@H](C)CO)C[C@H]1C | -3.0 | . | 3.4 | 1.5 | . | .
Cc1ccc([C@@H]2CC=C(C(=O)O)CN2S(=O)(=O)c2ccc(C)cc2)cc1 | 2.2 | -3.4 | -19.2 | 1.3 | . | .
C[C@@H](NC(=O)C[C@@H]1C[C@@H]2c3cc(NC(=O)CC4CC4)ccc3O[C@@H]2[C@H](CO)O1)c1ccccc1 | 2.5 | . | -0.2 | 0.3 | . | .
CCNC(=O)[C@H]1[C@H](CO)[C@H]2Cn3c(ccc(-c4ccccc4F)c3=O)[C@@H]1N2S(C)(=O)=O | . | . | 5.5 | -4.4 | . | .
COc1ccc(S(=O)(=O)N(C)C[C@H]2OCc3cn(nn3)CCCC(=O)N([C@H](C)CO)C[C@H]2C)cc1 | . | . | 3.0 | -1.4 | . | .
O=C(Cc1cccc(NC(=O)C2CCCN(C(=O)CCc3ccccc3)C2)c1)Nc1cccc(C(=O)N2CCCC2)c1 (stereo not drawn) | 0.1 | -10.2 | -19.0* | -2.3 | ? | .
C[C@H]1CCCCO[C@@H](CN(C)C(=O)NC2CCCCC2)[C@@H](C)CN([C@@H](C)CO)C(=O)c2cc(NC(=O)CCC(F)(F)F)ccc2O1 | 1.3 | . | 2.7 | 1.9 | . | .
CC(C)NC(=O)Nc1ccc2c(c1)C(=O)N([C@H](C)CO)C[C@@H](C)[C@H](CN(C)C(=O)Nc1ccc(F)cc1)OCCCC[C@@H](C)O2 | -2.8 | . | 1.9 | -2.0 | . | .

Screening data from PubChem.
